# Assay outcomes deposited in PubChem by several laboratories.
# Hits are enriched below; roughly 2.6% of the tested compounds scored in any of these assays.
# Platelet DG rel = platelet dense granule release activity. inhibition, %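 (compounds screened at 7.5 µM in platelet-rich plasma)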. 300,000 compounds, 0.22% hits. human platelet-rich plasma, SFLLRN dense granule ATP release, luminescence;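 active = mean replicate score, as percent of positive control, at or above 50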
# SENP8 block-1 = blocks human SENP8 cleavage of Nedd8 substrate; Q96LD8; recombinant SENP8, Nedd8 substrate fluorescence; inhibition, % at 20 µM; 360,000 compounds, 0.64% hits; AID 602440; in the data active = inhibition mostly above about 40%, no sharp cut-off; inactive = mostly below about 27%
# Target sequence (Q96LD8 whole entry, looked up): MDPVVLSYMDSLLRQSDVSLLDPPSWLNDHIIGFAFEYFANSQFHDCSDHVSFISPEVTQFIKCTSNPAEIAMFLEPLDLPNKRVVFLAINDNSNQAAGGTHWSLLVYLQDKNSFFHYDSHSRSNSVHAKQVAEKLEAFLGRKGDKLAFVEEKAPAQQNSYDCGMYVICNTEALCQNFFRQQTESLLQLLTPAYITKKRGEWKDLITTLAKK
# SENP8 block-2 = blocks the human protease SENP8. inhibition, % at 10 µM. AID 2540. Q96LD8. purified SENP8, Z-RLRGG-aminoluciferin cleavage, luminescence. 330,000 compounds, 1.2% hits; in the data active = inhibition above about 50%
# SENP1 FRET inh = inhibitors of human SENP1 SUMO protease catalytic domain. Q9P0U3. inhibition, % at 10 µM. 360,000 compounds, 0.21% hits. AID 624204. recombinant SENP1 catalytic domain, CyPet-SUMO1-YPet FRET cleavage;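 active = inhibition at least 30% at 10 µM, raw YFP signal under a set limit, fluorescence ratio 0.5 to 1.5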;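 also: 0% = enzyme with DMSO and 100% = no enzyme wells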
#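 System: Recombinant human SENP1 catalytic domain, His6-tagged | Incubation: Enzyme reaction for 50 min at room temperature, dark | Medium: Tris pH 8 with BME, BSA, NP40 and catalase | Also added: 25 nM SUMO1 FRET substrate | Compound: 10 µM single point, 0.5% DMSO | Measured by: FRET fluorescence in CFP and YFP emission channels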
# SENP6 inh = SENP6 protease inhibition | Q9GZR1 | Recombinant SENP6 catalytic domain, aminoluciferin luminescence | inhibition, % at 10 µM | 330,000 compounds, 1.8% hits;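 active = inhibition above about 50% at the single tested dose, limit read from the data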;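 also: plate controls were DMSO wells with enzyme for no effect and DMSO wells lacking enzyme for full effect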
# SENP7 block = blocks the human protease SENP7; inhibition, % at 5 µM; Q9BQF6; 330,000 compounds, 1.5% hits; recombinant SENP7, Z-RLRGG-aminoluciferin luminescence, 40 min;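 active = inhibition above about 50% at the single test dose, limit read from the data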;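 also: plate controls were DMSO with enzyme for no effect and no enzyme buffer wells for full effect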
# Target sequence (Q9BQF6 706-1050 limits assumed): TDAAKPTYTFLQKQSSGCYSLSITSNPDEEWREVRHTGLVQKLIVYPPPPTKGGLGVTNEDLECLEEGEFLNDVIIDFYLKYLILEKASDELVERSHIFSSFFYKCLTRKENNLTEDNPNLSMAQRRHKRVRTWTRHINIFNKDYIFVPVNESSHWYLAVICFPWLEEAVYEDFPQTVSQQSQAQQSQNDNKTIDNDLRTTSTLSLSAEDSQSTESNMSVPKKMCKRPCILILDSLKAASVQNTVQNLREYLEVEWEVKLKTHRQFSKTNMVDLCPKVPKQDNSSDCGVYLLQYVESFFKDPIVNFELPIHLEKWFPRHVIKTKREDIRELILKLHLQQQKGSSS
# SENP8 inh conf = confirmation of human SENP8 protease inhibitors; inhibition, % at 25 µM; shares compounds with SENP8 block-1; purified SENP8, Nedd8-AMC/pro-Nedd8 cleavage fluorescence, 30 min; 1,400 compounds, 15% hits; in the data active = inhibition mostly above about 39%, no sharp cut-off; inactive = mostly below about 34%
# Active calls of the source: *; / = no result given.
SMILES,Platelet DG rel,SENP8 block-1,SENP8 block-2,SENP1 FRET inh,SENP6 inh,SENP7 block,SENP8 inh conf
COc1ccc(OC)c(S(=O)(=O)N(C)CC(=O)N2CCc3ccccc3C2)c1,6,58*,1,1,31,11,71*
Cc1[nH]cnc1CN1CCc2c(c3ccccc3n2C)C1=O,-9,84*,12,1,21,17,76*
O=C(Cc1ccc(Cl)cc1)NCCCNC(=O)c1cccnc1,-10,15,-4,0,19,-48,/
CCOC(=O)c1ccc(-n2c(CN3CCN(CC)CC3)nc3ccc([N+](=O)[O-])cc3c2=O)cc1,-8,41*,9,-5,4,8,15
CCCC(=O)N1CCN(c2ccc(NC(=O)c3ccc([N+](=O)[O-])o3)cc2)CC1,-3,54*,/,0,/,/,46
CC(NC(=O)[C@H](NC(=O)[C@@H]1Cc2ccccc2CN1)c1ccccc1)c1ccccc1 (stereo not given in full),-3,41*,4,1,-5,2,9
CCOc1ccc2cc(C3CC(c4ccco4)=NN3S(C)(=O)=O)c(=O)[nH]c2c1 (stereo not given),5,-185,-2,-87,-3,-5,/
Cc1ccc(C)c(C(=O)COC(=O)c2cccc(N3C(=O)c4c(C)nc5ccccc5c4C3=O)c2)c1,-9,42*,4,1,2,5,14
CN(C)Cc1ccccc1COc1ccccc1,-1,15,-3,2,-10,-6,/
O=c1c(N2CCOCC2)nsnc1N1CCOCC1,4,49*,-6,2,4,1,25
CC(=O)NNc1cc(N2CCOCC2)nc(N2CCOCC2)n1,4,-7,1,-84,-8,24,/
Cc1ccc(NC2=C(Cl)C(=O)c3ccccc3C2=O)cc1,2,2,/,2,/,/,/
CCOc1cc(/C=C2/SC(=Nc3ccccc3)N(Cc3cccnc3)C2=O)ccc1OCC#N,10,40*,4,-2,-21,0,15
Nn1cnnc1N/N=C/c1ccc(Cl)c([N+](=O)[O-])c1,-11,66*,-7,2,-8,-4,64*
O=C(O)c1ccc(/C=C2\COc3ccccc3C2=O)cc1,-8,0,-6,-1,-17,-42,/
O=C(c1cc2ccccc2s1)N1CCOCC1,-8,26,4,2,-1,0,/
NC(=S)N=Nc1c(O)[nH]c2ccc(F)cc12,7,34,-1,2,-12,-5,/
CCS(=O)(=O)N1CCCC(C(=O)N2CCc3ccccc3C2)C1 (stereo not given),0,53*,5,-1,1,4,54*
CC(OC(=O)CCC1CCCC1)C(=O)Nc1ccccc1[N+](=O)[O-] (stereo not given),24,21,3,2,-6,2,/
CCCc1nc2ccccc2n1CCOc1ccccc1,5,42*,-4,1,-10,8,7
O=C(NCc1ccccc1Cl)C(=O)c1cn(CC(=O)N2CCOCC2)c2ccccc12,2,13,-4,3,6,-12,/
COc1ccc(Br)cc1C1CC(=O)N2CN(C)CSC2=C1C#N (stereo not given),-1,65*,1,-19,-2,16,1
O=C(NNc1ccccc1[N+](=O)[O-])Nc1cccc(Cl)c1,-7,40*,1,2,-5,2,25
CNc1ncnc(Sc2ccc(Cl)cc2)c1[N+](=O)[O-],3,42*,8,1,-3,0,4
O=C(c1cc([N+](=O)[O-])cc([N+](=O)[O-])c1)N1CCN(Cc2ccc3c(c2)OCO3)CC1,7,50*,6,1,28,2,20
SMILES,Platelet DG rel,SENP8 block-1,SENP8 block-2,SENP1 FRET inh,SENP6 inh,SENP7 block,SENP8 inh conf
O=C(NCc1ccccc1)c1ccccc1,/,62*,/,2,/,/,18
CCNc1ncnc2[nH]ncc12,/,-4,/,2,/,/,/
Cc1ccccc1Nc1nc(N)nc(COC(=O)c2ccc3c(c2)OCCO3)n1,/,2,/,0,/,/,/
COC(=O)C1[C@H]2C(=O)N(Cc3cccs3)C[C@]23C=C[C@H]1O3 (stereo not given in full),7,9,-1,1,-6,0,/
O=c1c(-c2ccco2)nc2ccccc2n1C(c1ccccc1)c1nc2ccccc2[nH]1 (stereo not given),/,-440,/,-42,/,/,/
O=C(Nc1cccc([N+](=O)[O-])c1)c1ccc(CSc2ccccc2)cc1,-5,9,5,2,-4,14,/
Nc1ccc(N=Nc2ccc(O)cc2)c(N)n1,/,-22,/,5,/,/,/
Nc1nc2ccccc2n1C(=O)c1ccco1,13,-2,/,-1,/,/,/
CC(=O)/C(=N/Nc1ccc([N+](=O)[O-])cc1)N1CCCc2ccccc21,3,47*,-7,16,-13,-8,-11
CCNC(=S)NNc1ccccc1,-4,43*,3,0,0,-1,2
CC1=CC(=C(C#N)c2nc3ccccc3s2)C=C(C)N1Cc1ccco1,-4,59*,16,-22,38,2,18
Cc1nc(NC(=O)COc2ccccc2)sc1C(=O)Nc1cccc(Cl)c1,-6,-40,2,2,-2,47,/
O=C(Nc1cccc([N+](=O)[O-])c1)c1ccccc1,-1,14,-8,0,14,9,/
CCN(C(=O)C(C)OC(=O)c1nn(-c2ccccc2C(F)(F)F)cc1O)c1ccccc1 (stereo not given),/,3,-17,-2,2,-4,/
COC(=O)CN1C(=O)S/C(=C/c2ccc(N3CCCCC3)o2)C1=O,0,42*,-14,-22,-4,-7,27
O=C(Cc1cccc(NC(=O)C2CCCN(C(=O)C3CC3)C2)c1)Nc1ccc(C(=O)N2CCOCC2)cc1 (stereo not given),/,1,/,1,/,/,/
CCOC(=O)/C(=N/Nc1ccccc1)N1CCCc2ccccc21,-4,43*,0,1,-9,1,18
O=C(C[n+]1cc(-c2ccccc2)n2c1CCCCC2)c1ccc(Br)cc1,4,46*,-4,-1,-16,6,10
COc1cc(/C=C(\NC(=O)c2ccccc2)C(=O)Nc2nccs2)ccc1OC(C)=O,-1,-5,-7,-9,-23,-3,/
Cc1[nH]n(-c2ccc(F)cc2)c(=O)c1/C=N/c1sc2c(c1C#N)CCCC2,4,48*,8,1,11,8,23
Cc1ccc(C2NNC(=O)C2NC(=O)c2ccccc2)cc1 (stereo not given),-57,64*,1,1,4,1,8
